Measurements published in the EternaBench riboswitch data.

Tested on: MS2 coat protein
Test: apparent Kd, MS2 coat protein; higher = weaker binding; RNA-MaP array; FMN 200 µM where present
In short: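 Two titrations, one without ligand and one with constant ligand, were run with SNAP-549-labelled MS2 coat protein from 0.7 or 1.5 nM, doubling to 3 µM. The targets were designs transcribed by stalled E. coli RNA polymerase on Illumina sequencing-chip clusters, in 100 mM Tris-HCl pH 7.5, 80 mM KCl, 4 mM MgCl2, BSA, DTT, yeast tRNA and Tween-20. The apparent Kd is the median of filtered per-cluster binding-curve fits, with green signal normalised to red-channel RNA signal and control-cluster median Fmax.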

[1] = designed as: OFF switch for flavin mononucleotide, no ligand
[2] = ligand present: flavin mononucleotide, designed as: OFF switch for flavin mononucleotide
[3] = designed as: ON switch for flavin mononucleotide, no ligand
[4] = ligand present: flavin mononucleotide, designed as: ON switch for flavin mononucleotide

Row | Sequence | apparent Kd [1] [nM] | apparent Kd [2] [nM] | apparent Kd [3] [nM] | apparent Kd [4] [nM]
1 | CCGUUGGGCUAGAAGGCUCCGGGAGGACCGCGGAGAGGAUAUAGCACAUGAGGAUCACCCAUGUGGUAUGACCUUAUGUAUUCA | 33.6 | 65.1 |  | 
2 | UGGUACUAGGGAGGAUAUGGGAAGAUACAUGAGGAUCACCCAUGUUUAAGAAUGCCGAGAGGCAACUAGAAGGCCCUAGUACAU |  |  | 537 | 18.7
3 | ACAUGAGACUAAGGAUAUGAUGUACCUAUAUGUGACAUGAGGAUCACCCAUGUGGUAAGUAUGAUUCAGAAGGUAGAGAUAUGU |  |  | 98.7 | 32.6
4 | GCCUCACAUGAGGAUCACCCAUGUCAGGAUAUCUAAGGCGAGGUGCAGGCACUUCGUGAGAGAAGGGACGUCAA | 21.4 | 49.8 |  | 
5 | GGCGGACAUGAGGAUCACCCAUGUAAGGAUAUUAGGCGAUCGUCGAAAGACGAUAGCCUGAGAAGGUACGCGCC | 14.7 | 17.2 |  | 
6 | UUUUAACAUGAGGAUCACCCAUGUGAGGAUAUCGAAAUUUAUAUUAAUAUUUAUUAUUCGAGAAGGCACAUUUU | 152 | 167 |  | 
7 | UUAUUAUAUGUAGGAUAUGCAUAUUAGUAUUGUGCAGAAGGACAUGAGGAUCACCCAUGUAUAUUAUUAUUAUAUAUUAUAUAU | 14.6 | 21.4 |  | 
8 | ACCACGAUAGCGAUAUGAUCGAGAGAUCAUGUCGCUAUUUUUAGAAGGACAUGAGGAUCACCCAUGUAGGAUAUGGGACGUGGA |  |  | 24.7 | 10.3
9 | UAAGAGUGAGGAUAUACGUCGCUGGACCGGAUGGACGCAUGACAUGAGGAUCACCCAUGUAGAAGGCACAAAAC | 20.2 | 25.5 |  | 
10 | CUUUCGUGAGGAUAUGUGGCUUCGAUCGUGAAAUCGAGGCUACAGAAGGCACAUGAGGAUCACCCAUGUUCCUC | 34.3 | 410 |  | 
11 | CGAACUCCGUAGAAGGGUGACAUGAGGAUCACCCAUGUGCGAGCGGAGGGAGUCAGCGGCUCGCCACAGGAUAUACGGAGCACG |  |  | 49.4 | 107
12 | AUACGUGAGAAGGAUAUCACUCGCCAGAGGCGAUGAGAAGGUUUCACAUGAGGAUCACCCAUGUGCUCUUCUAG | 32 | 75.1 |  | 
13 | ACUAGAUGCGUGAAAUAACACAUGAGGAUCACCCAUGUGACGCAGGAUAUAACCAGAUCAGAAAGUUAGAAGGGUGAGCACGCA |  |  | 60.8 | 31.8
14 | AGUUGUUCAGGAUAUGAUGAAUAUUACAUGAGGAUCACCCAUGUAGAUCCUGAAUAUGAAUCAGAAGGGAAUAUUU | 15.3 | 32.5 |  | 
15 | AUCAUGUCAGGAUAUGUGAUAUGGAUCUUCGGAUCAAGUUCACAGAAGGGACAUGAGGAUCACCCAUGUCGAAC | 50.6 | 91.7 |  | 
16 | GUUAGGAAUCUAGCGAACAUGAGGAUCACCCAUGUUAGUGGGAAGGAUAUGGUACAGAAACUGUACCAGAAGGUCUUAUUGUUU |  |  | 398 | 305
17 | GCAUUGAUAACAGGAUAUAUGAGUCCUACAUGAGGAUCACCCAUGUAGGUGAUCAGCCGUGAUUAGUAGAAGGGUUAUCAAUGC |  |  | 13 | 5.99
18 | GACUUGUUAGGAUAUCUUACAUUUGCAUCAUAGCAACCAUUGGAGAAGGGACAUGAGGAUCACCCAUGUUUGGA | 31.6 | 31 |  | 
19 | AGCUGACAAGGAUAUACUCGGGAUGCUAGUCGCGCAGAAGCACAUGAGGAUCACCCAUGUAGAAGGUGUCAGAA | 158 | 83.2 |  | 
20 | CGACGAGUGGAGAAGGACUUUGACUAGCACAGGGUAGGAUAUCCACAUGAGGAUCACCCAUGUAGGAUACUUAUUGGGCCGCCU | 6.96 | 22.8 |  | 
21 | GACAUACAUGAGGAUCACCCAUGUUCAGGCGGACAAGGAUAUGUGUGGAAACCAUACUAUACAGAAGGUGUCUGUC |  |  | 24.8 | 17.3

Row | Sequence | apparent Kd [1] [nM] | apparent Kd [2] [nM] | apparent Kd [3] [nM] | apparent Kd [4] [nM]
22 | UUUACAUGAGGAUCACCCAUGUCUGUCACACGUAUGUGCAAUCAGGAUAUGAUCUCAAGAAUGAAUUAGAAGGGAUAAAGAGAA |  |  | 212 | 250
23 | AAUCGGGAGCAGAAGGCAUGUCAAAAGACAUGAGGAUCACCCAUGUAUAAAAGGCGAAAGCCGCAUGAGGAUAUGCUCCCGUAA |  |  | 29.4 | 5.81
24 | GGUUGUCAUCGUCAUCCUUUCGGUACAUGAGGAUCACCCAUGUAGGAUAUGCUGCGUUCGAUGUGGCAGAAGGGCGUGUGUGUU | 22.1 | 40.5 |  | 
25 | UAUACACAUGAGGAUCACCCAUGUGAGGAUAUGCGUACGUUGUCCGUAGGCGACGUGCGCAGAAGGCGCAAGGU | 72.7 | 104 |  | 
26 | UUAGAUUAUUGAGGAUAUGGAUCUUAUUAUUAACCAGAAGGCAAACUCAACAUGAGGAUCACCCAUGUAUAAAGGGUAUUAGUU | 89.5 | 83.4 |  | 
27 | GAAAAGCGAGGAUAUACAUGAGGAUCACCCAUGUGUUGGGUGCGUUGGCUAGUCGUCUGUAGAAGGCGCACAAA | 904 | 466 |  | 
28 | GGGUGAUGUAGAGGAUAUCCAGGACGAUACAGAGGAGAAGGCUACAUGAGGAUCACCCAUGUCACCGGGAUAAAGCUGUAGAGU | 39.8 | 109 |  | 
29 | ACGCCCUGAGGAUAUCUUAUCCCGCACAUGAGGAUCACCCAUGUUCUCCUCCGGGCUCCGAGAGAAGGCAGGCCCA | 30.7 | 41.2 |  | 
30 | UUUUAACAUGAGGAUCACCCAUGUGAGGAUAUCGAAAUUUAUAUUAAUAUUAUUAUAACGAGAAGGCACAUUUU | 66.5 | 82.9 |  | 
31 | GUACAUGAGCAGAAGGGCAAUUAAUUAAAAUUUUAUGUUUAUCAGAUAUGCAGGAUAUGUUAAACAUGAGGAUCACCCAUGUAC |  |  | 191 | 48.5
32 | AAGACAUGAGGAUCACCCAUGUAAAGACCGGUCGAUCAAUGUGAGGAUAUACGAUAAUUGAUAGGGUAGAAGGCACUGGGUUGA |  |  | 264 | 151
33 | UUAACUCAUGUAGGAUAUGCAUGGCGAAGCUACGCAGAAGGACAUGAGGAUCACCCAUGUUCUAGCGUCUGAAUACAGAUGCAA | 53.7 | 303 |  | 
34 | GGGUAUAAACCCGUCUCCGCUCAACCAGAAGGGCACGAUAAUAUUACAUGAGGAUCACCCAUGUUGCAGGAUAUGGUGAGCCUC |  |  | 363 | 66.9
35 | GCAUUGAUAACAGGAUAUAUGUUUCCUACAUGAGGAUCACCCAUGUAGGUGAUCAGCCGAGAAAAGUAGAAGGGUUAUCAAUGC |  |  | 16.7 | 15.4
36 | ACAUGACAUGAGGAUCACCCAUGUGAGGAUAUGCGAAAAAAAAAAAAAAAAAAAAAAAGCAGAAGGCACAAAAA | 180 | 280 |  | 
37 | AGGAAGUCAGGAUAUGCUGCUCGUCACUUGCGUGAUGAGUAGCAGAAGGGACAUGAGGAUCACCCAUGUAAAAA | 52.6 | 57.9 |  | 
38 | GUGUACGGAGGAUAUAUGUGGUGAGCAUACGCUCAAGCUUCACAUGAGGAUCACCCAUGUAGAAGGCUGUGCAC | 210 | 150 |  | 
39 | GUAGCUAUCGCAGGAUAUCCUCAGGCGAAAGCCACAUGAGGAUCACCCAUGUAAAUAAAGUAUUUGGAGAAGGGCGAUAGCUAC |  |  | 710 | 36.1
40 | AUGGACGUCGUAGGAUAUGUAGGAUUCUCGUACAUGAGGAUCACCCAUGUUGACGUCGAGGACGGACAGAAGGGCGGUGUCCAU |  |  | 42.3 | 8.01
41 | GAUUCACAUGAGGAUCACCCAUGUCGUAAUAUGGGAGGAUAUACGUGGACCGUAGUCCGCGUAGAAGGCCUAAUUG |  |  | 172 | 36.6
42 | CUGGUUGUCGUAGGAUAUGUAGGAUAUUCCUACAUGAGGAUCACCCAUGUUCGCAUGGAAGAAGGACAGAAGGACGAUGACCAG |  |  | 621 | 24.9
